From ChEMBL document CHEMBL5705889, “Novel mutant-selective EGFR kinase inhibitors against EGFR T790M” (Nature, 2009) come the findings set out here.

pIC50, pKd: −log10 of the molar value. Calls of active or inactive are those of the source. The calls are words filed in the database; no cut-off is given here.

Series [1] relates to BaF3. Briefly: cells. Particulars: Mus musculus, BaF3, 72 h. The format is functional, cell-based.
In series [2] the target is Epidermal growth factor receptor (Homo sapiens, UniProt P00533). Briefly: Inhibition of EGFR phosphorylation in human PC9 Gefitinib-resistant (GR) cells at 0.01 to 1 uM incubated for 16 hrs by immunoblot analysis. Type of series: cell-based. Particulars: PC9 Gefitinib-resistant (GR) cell, dose 0.01-1 µM.
Sequence of Epidermal growth factor receptor (P00533 whole entry): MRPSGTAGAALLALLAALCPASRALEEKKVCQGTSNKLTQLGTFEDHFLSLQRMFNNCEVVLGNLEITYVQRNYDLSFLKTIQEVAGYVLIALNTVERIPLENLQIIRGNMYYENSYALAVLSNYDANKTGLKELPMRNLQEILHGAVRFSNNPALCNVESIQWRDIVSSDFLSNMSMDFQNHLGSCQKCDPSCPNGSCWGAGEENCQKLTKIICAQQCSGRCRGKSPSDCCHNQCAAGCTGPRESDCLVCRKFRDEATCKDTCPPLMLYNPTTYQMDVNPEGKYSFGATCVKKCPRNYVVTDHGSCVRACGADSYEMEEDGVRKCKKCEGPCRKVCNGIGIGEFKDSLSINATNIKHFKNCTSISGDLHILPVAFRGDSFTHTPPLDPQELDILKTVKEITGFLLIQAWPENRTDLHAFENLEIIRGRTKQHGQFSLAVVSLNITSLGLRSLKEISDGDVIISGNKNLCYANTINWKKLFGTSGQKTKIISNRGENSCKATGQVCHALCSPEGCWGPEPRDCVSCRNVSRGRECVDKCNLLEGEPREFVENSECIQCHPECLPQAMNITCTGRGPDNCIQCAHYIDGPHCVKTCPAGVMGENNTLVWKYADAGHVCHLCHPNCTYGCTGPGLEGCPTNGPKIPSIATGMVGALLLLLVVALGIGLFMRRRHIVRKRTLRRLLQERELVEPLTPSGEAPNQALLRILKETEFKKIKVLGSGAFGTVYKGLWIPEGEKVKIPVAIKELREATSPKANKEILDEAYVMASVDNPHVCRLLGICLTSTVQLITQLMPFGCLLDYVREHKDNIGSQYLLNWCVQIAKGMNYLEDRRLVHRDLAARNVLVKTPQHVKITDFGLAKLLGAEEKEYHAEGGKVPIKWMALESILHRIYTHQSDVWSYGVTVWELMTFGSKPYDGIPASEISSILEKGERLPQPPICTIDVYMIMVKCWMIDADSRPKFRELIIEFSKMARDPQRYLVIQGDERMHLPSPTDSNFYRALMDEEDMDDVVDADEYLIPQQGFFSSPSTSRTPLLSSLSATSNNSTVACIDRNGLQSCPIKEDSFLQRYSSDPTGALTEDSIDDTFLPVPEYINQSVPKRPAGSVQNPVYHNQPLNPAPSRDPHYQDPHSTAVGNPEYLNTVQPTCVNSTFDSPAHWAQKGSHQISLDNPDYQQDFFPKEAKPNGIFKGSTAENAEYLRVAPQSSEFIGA
The target in series [3] is Mitogen-activated protein kinase; ERK1/ERK2 (Homo sapiens) (UniProt P27361+P28482). Put plainly: Inhibition of ERK1/2 phosphorylation in human NCI-H1975 cells at 0.01 to 1.0 uM incubated for 16 hrs by immunoblot analysis. The format is cell-based. The note with it: dose 0.01-1 µM.
Sequence of Mitogen-activated protein kinase; ERK1/ERK2 (Homo sapiens) (P27361 whole entry, looked up): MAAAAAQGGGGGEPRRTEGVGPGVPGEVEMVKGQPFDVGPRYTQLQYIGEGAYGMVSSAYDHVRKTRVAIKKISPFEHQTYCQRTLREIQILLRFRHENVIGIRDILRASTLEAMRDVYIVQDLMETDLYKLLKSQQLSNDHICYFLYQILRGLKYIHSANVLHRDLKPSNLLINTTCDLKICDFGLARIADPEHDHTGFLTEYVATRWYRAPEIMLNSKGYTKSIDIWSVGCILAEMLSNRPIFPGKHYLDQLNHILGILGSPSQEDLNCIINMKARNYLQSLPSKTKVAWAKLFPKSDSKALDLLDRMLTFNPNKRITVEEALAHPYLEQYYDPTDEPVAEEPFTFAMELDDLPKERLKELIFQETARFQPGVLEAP
Sequence of Mitogen-activated protein kinase; ERK1/ERK2 (Homo sapiens) (P28482 whole entry, looked up): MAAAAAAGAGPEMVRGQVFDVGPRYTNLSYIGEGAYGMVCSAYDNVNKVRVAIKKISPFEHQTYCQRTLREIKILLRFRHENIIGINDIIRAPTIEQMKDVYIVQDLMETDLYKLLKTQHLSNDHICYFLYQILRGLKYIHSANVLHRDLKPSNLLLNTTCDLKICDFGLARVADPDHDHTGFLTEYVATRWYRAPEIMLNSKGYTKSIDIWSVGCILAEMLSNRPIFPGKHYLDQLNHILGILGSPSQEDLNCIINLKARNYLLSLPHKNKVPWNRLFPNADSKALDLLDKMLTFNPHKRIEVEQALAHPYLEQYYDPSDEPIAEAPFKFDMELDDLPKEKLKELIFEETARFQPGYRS
Series [4] has as its target Serine/threonine-protein kinase DCLK3 (Homo sapiens, UniProt Q9C098). Put plainly: Binding affinity to DCAMKL3 (unknown origin) assessed as dissociation constant.
The target of another series is eIF-2-alpha kinase GCN2 (Homo sapiens, UniProt Q9P2K8). Briefly: Binding affinity to GCN2 (unknown origin) assessed as dissociation constant.
Sequence of eIF-2-alpha kinase GCN2 (Q9P2K8 whole entry, the tested form may be a part): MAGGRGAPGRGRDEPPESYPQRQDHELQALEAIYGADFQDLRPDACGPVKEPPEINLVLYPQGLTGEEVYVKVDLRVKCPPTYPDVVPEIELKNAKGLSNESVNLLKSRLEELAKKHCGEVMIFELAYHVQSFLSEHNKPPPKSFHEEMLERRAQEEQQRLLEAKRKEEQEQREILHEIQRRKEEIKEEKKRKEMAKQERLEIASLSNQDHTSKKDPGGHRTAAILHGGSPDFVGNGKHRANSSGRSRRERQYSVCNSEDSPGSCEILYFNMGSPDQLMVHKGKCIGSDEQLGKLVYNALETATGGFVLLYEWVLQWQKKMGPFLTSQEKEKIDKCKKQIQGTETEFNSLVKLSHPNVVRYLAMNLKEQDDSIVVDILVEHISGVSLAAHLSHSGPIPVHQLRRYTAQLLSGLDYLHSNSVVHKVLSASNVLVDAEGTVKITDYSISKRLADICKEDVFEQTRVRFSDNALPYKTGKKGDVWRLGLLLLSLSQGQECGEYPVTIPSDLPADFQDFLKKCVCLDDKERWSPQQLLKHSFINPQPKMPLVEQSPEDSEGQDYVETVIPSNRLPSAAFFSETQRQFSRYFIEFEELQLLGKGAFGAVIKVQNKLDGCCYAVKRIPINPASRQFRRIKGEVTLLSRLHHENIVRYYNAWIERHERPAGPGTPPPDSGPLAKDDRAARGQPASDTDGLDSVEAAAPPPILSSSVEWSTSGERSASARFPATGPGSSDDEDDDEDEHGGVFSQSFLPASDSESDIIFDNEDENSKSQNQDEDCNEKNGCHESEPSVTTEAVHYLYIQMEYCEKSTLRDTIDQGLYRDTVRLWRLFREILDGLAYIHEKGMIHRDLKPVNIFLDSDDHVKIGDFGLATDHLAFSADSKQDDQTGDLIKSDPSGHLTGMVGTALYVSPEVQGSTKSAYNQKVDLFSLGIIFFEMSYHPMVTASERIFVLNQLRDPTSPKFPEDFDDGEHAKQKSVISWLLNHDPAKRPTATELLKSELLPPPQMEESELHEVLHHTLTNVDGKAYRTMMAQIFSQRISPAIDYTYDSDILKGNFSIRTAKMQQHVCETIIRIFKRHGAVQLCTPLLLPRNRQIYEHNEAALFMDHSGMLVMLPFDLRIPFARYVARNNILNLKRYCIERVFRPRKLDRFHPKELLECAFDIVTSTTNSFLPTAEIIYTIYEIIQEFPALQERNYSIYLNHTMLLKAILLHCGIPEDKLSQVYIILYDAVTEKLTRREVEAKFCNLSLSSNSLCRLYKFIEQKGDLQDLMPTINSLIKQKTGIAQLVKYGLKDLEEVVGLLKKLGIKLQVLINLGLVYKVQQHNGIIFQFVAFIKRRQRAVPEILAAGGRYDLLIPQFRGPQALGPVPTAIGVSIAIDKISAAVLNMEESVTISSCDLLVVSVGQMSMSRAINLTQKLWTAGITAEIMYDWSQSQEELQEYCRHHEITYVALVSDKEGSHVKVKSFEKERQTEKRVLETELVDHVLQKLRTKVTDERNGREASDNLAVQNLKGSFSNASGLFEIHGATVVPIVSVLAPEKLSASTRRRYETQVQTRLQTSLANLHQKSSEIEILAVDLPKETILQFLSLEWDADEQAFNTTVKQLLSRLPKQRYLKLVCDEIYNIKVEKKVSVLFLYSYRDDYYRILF
In series [5] the target is Tyrosine-protein kinase JAK2 (Homo sapiens, UniProt O60674). Briefly: Inhibition of TEL fused JAK2 (unknown origin) transformed in mouse BaF3 cells. The format is cell-based.
Series [6] can be described thus: AUC(0 to t) in mouse at 1 mg/kg, iv administered as single dose. Particulars: in vivo. Type of series: ADME, organism-based.
Series [7] can be described thus: MRT in mouse at 1 mg/kg, iv administered as single dose. Type of series: ADME, organism-based. Particulars: in vivo.
Series [8] can be described thus: Drug concentration in mouse plasma at 1 mg/kg, iv administered as single dose and measured after 2 hrs. The format is ADME, organism-based.
Series [9] is described as follows: Drug concentration in mouse plasma at 10 mg/kg, po administered as single dose and measured after 6 hrs. Type of series: ADME, organism-based.
For series [10], the system named is Mus musculus. Put plainly: In vivo inhibition of EGFR phosphorylation in transgenic mouse harboring EGFR del E746_A750/T790M mutant at 2.5 to 25 mg/kg administered as two doses separated by 16 hours by immunoblot analysis. Type of series: functional, organism-based. Particulars: dose 2.5-25 mg/kg. In short, it runs like this: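 Transgenic mice gavaged with compound in 10% 1-methyl-2-pyrrolidinone:90% PEG-300 vehicle; phosphorylation assessed in tissue by immunoblotting per standard protocols.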
For orientation: Immunoblotting shows a protein as a band on a membrane.

The test system of series [11] is Mus musculus. Put plainly: In vivo inhibition of AKT phosphorylation in transgenic mouse harboring EGFR L858R/T790M mutant at 2.5 to 25 mg/kg administered as two doses separated by 16 hours by immunoblot analysis. The format is functional, organism-based. The note with it: dose 2.5-25 mg/kg.
The test system of series [12] is Mus musculus. Put plainly: In vivo antitumor activity in transgenic mouse harboring EGFR delE746_A750/T790M mutant assessed as increase in TUNEL positive cells at 25 mg/kg administered via gavage for 2 weeks by immunohistochemical analysis. The format is functional, organism-based. Put shortly:
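Transgenic EGFR T790M mutant mice were given daily gavage at 25mg/kg in 10% 1-methyl-2-pyrrolidinone:90% PEG-300 vehicle, alongside vehicle-alone controls. Tumor tissue was immunostained by standard protocols, and TUNEL-positive and Ki67-positive cells were counted.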

The test system of series [13] is Mus musculus. Briefly: Invivo antitumor activity in transgenic mouse harboring EGFR del19/T790M mutant assessed as increase in fibrosis at 25 mg/kg administered via gavage for 2 weeks by H&E staining based analysis. Type of series: functional, organism-based. In short, it runs like this:
(§1)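 EGFR-TL (L858R/T790M) or exon19 deletion-T790M (TD) inducible bitransgenic mice dosed by oral gavage daily at 25 mg/kg; vehicle 10% 1-methyl-2-pyrrolidinone:90% PEG-300. Tumors followed by MRI; lung histology by standard protocols.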

Series [14] concerns Mus musculus. Put plainly: Invivo antitumor activity in transgenic mouse harboring EGFR L858R/T790M mutant assessed as reduction in small residual nodules in tumor at 25 mg/kg administered via gavage for 2 weeks by H&E staining based analysis. The format is functional, organism-based. Put shortly: as §1
The subject of series [15] is Mus musculus. Briefly: Invivo antitumor activity in transgenic mouse harboring EGFR L858R/T790M mutant assessed as reduction in nodule remnants in tumor at 25 mg/kg administered via gavage for 2 weeks by H&E staining based analysis. The format is functional, organism-based. Put shortly:
as §1

Series [16] deals with BaF3. Briefly: Prevention of EGFR T790M mutant development in mouse BaF3 cells harboring L858R mutant assessed as reduction in resistant clones with T790M mutant at 0.001 to 1 uM. Type of series: functional, cell-based. The note with it: dose 0.001-1 µM. In short, it runs like this: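 Ba/F3 cells with EGFR L858R or delE746_A750 mutagenized with N-ethyl-N-nitrosourea, then expanded in 100 nM or 1 μM inhibitor; resistant clones isolated and characterized for EGFR T790M.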

Sequence of Serine/threonine-protein kinase DCLK3 (Q9C098 whole entry): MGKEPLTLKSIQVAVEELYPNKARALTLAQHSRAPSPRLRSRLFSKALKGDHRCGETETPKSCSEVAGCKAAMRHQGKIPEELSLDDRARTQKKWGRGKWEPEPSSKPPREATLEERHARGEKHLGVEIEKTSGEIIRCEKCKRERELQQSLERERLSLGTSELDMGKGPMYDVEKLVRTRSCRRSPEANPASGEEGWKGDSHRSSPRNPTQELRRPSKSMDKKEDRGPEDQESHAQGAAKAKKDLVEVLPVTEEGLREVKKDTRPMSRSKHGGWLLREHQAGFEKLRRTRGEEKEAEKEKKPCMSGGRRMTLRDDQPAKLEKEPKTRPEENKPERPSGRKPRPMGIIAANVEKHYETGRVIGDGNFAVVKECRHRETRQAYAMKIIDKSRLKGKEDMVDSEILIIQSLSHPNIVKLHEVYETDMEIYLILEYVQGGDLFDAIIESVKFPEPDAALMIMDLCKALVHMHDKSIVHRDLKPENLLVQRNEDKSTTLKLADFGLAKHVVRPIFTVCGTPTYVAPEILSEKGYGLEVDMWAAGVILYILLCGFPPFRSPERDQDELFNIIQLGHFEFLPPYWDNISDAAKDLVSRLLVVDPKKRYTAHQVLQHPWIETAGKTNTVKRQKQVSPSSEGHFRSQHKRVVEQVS

The pIC50 is the IC50 on a negative log10 scale, so that one unit is a factor of ten. By pKd is commonly meant the Kd on a negative log10 scale, so that one unit is a factor of ten. What is called AUC(0-t) is the area under the concentration-time curve up to a stated or last time point. Low readings indicate low exposure, high ones high exposure. In general, MRT refers to the average time that molecules of a dose stay in the body. Consider `C=CC(=O)Nc1cccc(Oc2nc(Nc3ccc(N4CCN(C)CC4)cc3OC)ncc2Cl)c1`, for which the results for the pIC50 (in the series on BaF3 [1]; in series [5]) were 8.52 and 5.42, respectively. For the same compound, the inhibition result (in [2]; in series [3]; with Mus musculus [10]; in the series on Mus musculus [11]) was “Active” in each case. Further, the pKd in [4] is 6.04; at eIF-2-alpha kinase GCN2, 6.85. Besides, the AUC(0-t) in series [6] came to 956 ng·h/mL. The MRT in series [7] was found to be 1.51 h. Besides, in series [8], the concentration at 2 h was determined as 80.4 ng/mL. Moreover, in [9], the concentration at 6 h is 140 ng/mL. The result in the series with Mus musculus [12], with Mus musculus [13], in the series on Mus musculus [14], in the series with Mus musculus [15] and with BaF3 [16] was Active.
